Compound activity deposited in PubChem by several laboratories.
This is a sample that favours compounds with a hit; in the whole collection about 0.89% have one here.
PG9 binder: small molecules binding HIV-1 gp120 antibody PG9; TR-FRET gp120-PG9 antibody binding; inhibition, % at 6.7 µM; actives 0.43% (n = 360,000); AID 624416; in the data active = inhibition above about 8.5%
ABCB6 inh 2: human ABCB6 transporter inhibition; actives 0.19% (n = 360,000); Q9NP58; K562-ABCB6 porphyrin accumulation, flow cytometry, 1 h; hits give low values; fluorescence ratio to DMSO, % at 10 µM;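 active = fluorescence ratio to DMSO below 75%, the collection mean minus 3 SD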;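 also: signal is porphyrin accumulated inside mitochondria; lower ratio means ABCB6 inhibition with less porphyrin fluorescence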
Target sequence (Q9NP58 whole entry, looked up): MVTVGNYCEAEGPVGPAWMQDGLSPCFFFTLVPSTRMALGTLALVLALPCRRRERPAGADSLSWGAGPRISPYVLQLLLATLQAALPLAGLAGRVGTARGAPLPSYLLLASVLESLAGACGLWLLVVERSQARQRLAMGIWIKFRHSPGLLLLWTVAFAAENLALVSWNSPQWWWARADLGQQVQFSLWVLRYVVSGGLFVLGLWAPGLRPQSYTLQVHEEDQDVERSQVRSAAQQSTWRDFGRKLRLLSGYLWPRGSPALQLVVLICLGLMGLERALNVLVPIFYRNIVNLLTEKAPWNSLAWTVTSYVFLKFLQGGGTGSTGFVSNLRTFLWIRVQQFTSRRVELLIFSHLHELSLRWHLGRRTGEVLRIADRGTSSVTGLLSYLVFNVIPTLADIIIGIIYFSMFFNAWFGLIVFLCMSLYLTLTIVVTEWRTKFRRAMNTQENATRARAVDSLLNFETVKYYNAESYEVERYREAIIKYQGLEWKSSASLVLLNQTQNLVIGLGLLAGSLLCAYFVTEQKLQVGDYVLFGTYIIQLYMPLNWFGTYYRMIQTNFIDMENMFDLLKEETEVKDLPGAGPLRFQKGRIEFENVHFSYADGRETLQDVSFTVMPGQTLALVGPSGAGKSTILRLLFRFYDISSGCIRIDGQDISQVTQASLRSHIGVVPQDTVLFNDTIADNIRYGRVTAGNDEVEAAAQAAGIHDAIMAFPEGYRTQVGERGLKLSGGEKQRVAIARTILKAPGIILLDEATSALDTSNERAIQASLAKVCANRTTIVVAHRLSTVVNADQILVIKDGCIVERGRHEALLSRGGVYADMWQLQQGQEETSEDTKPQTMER
hiPSC survival: increases survival of single human iPS cells. hiPSC single-cell survival, ATPlite luminescence; 100% = ROCK inhibitor wells, 0% = DMSO. survival enhancement, % at 20 µM. AID 602274. actives 0.044% (n = 360,000); in the data active = survival enhancement above about 18%;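 also: cells exposed to compounds for 16 hours before the ATP read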
Arr AP2 block: human beta-arrestin and AP2 interaction inhibition. inhibition, % at 10 µM. FITC-arrestin peptide / GST-AP2 beads, flow cytometry; AP2 beta2 appendage carries R879A mutation. actives 0.31% (n = 340,000). AID 504490;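 active = inhibition above a set limit, near 3 SD of compounds lacking own fluorescence, cut at about 54% in these data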
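Material – AP2 appendage R879A on GSH beads · Buffer or medium – PBS with 0.05% Tween 20 and 0.1% BSA · Probe or stimulus – fluorescein-tagged arrestin peptide at 50 nM final · Incubation – compound with beads 12 min RT, then probe 1 h RT · Detection – high-throughput flow cytometry of beads, ex 488, em 535 nm · Evaluation – percent response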
ABCB6 blocker 1: human ABCB6 transporter inhibition | shares compounds with ABCB6 inh 2 | K562-ABCB6 porphyrin accumulation, flow cytometry, 1 h; hits give low values | ratio response (% of DMSO), % at 10 µM | 700 tested, under 10 active;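 active = repeat-averaged ratio response below 75% of DMSO, the collection mean minus 3 SD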;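 also: median porphyrin fluorescence at 575 nm with 488 nm excitation from mitochondria; lower ratio means less porphyrin signal so ABCB6 inhibition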
Hits are given with their value; - = inactive; . = no result shown.

SMILES	PG9 binder	ABCB6 inh 2	hiPSC survival	Arr AP2 block	ABCB6 blocker 1
Cc1ccc(S(=O)(=O)N2CCN(Cc3ccccc3)CC2)cc1	-	8.0	-	-	-
C=CCN=C1NC(c2ccccc2C(F)(F)F)C(C(=O)OC)=C(C)N1Cc1ccc(C(F)(F)F)cc1 (stereo not given)	-	.	.	.	.
CC1(C(=O)NS(=O)(=O)c2ccccc2)CCN1C(=O)C1(c2ccc(Cl)cc2)CC1 (stereo not given)	-	71	-	.	-
CCN(CC)c1ccc(C(=O)OCC(=O)N(C)Cc2ccccc2)cc1	-	65.0	-	-	-
CC(=O)c1cccc(NC(=O)C2Cc3c(-c4cccc(C(C)=O)c4)ccnc3O2)c1 (stereo not given)	-	-	-	.	.
CC(=O)C1=C(C)N(Cc2ccc(Br)cc2)C(=S)NC1c1ccc(F)cc1 (stereo not given)	-	.	.	.	.
CC(CN1CCCC1)OC(=O)COc1ccccc1 (stereo not given)	-	72	-	-	-
CCCCn1ccnc1C(=O)c1cc(S(=O)(=O)N2CCOCC2)ccc1C	-	-	-	-	.
CC1(C(=O)NS(=O)(=O)c2ccc3c(c2)CCO3)CCN1C(=O)C1(c2ccc(Cl)cc2)CCC1 (stereo not given)	-	-	-	.	-
O=C(N[C@H](Cc1ccccc1)C(=O)N1CCN(CC(=O)N2CCCC2)CC1)[C@H]1O[C@@H](n2ccc(=O)[nH]c2=O)[C@H](O)[C@@H]1O	-	.	.	.	.
COc1ccc(OC)c(NC(=O)C2(C)CCN2Cc2cccc(OC)c2OC)c1 (stereo not given)	-	71.0	-	.	-
O=C(Nc1cccc(Oc2ccccc2)c1)C1Cc2c(-c3ccccc3)ccnc2O1 (stereo not given)	-	-	-	.	-
OCCN1CN(c2ccccc2)C(=S)N(c2ccccc2)C1	-	.	.	.	.
N/C(=N\OC(=O)COc1ccc2ccccc2c1Br)c1ccccn1	-	-	-	-	.
NC(=O)C(c1ccc(Cl)cc1)c1ccc(Sc2ccccc2)nn1 (stereo not given)	-	73.0	-	-	-
CCOc1ccc(C(=O)NCC(C)C)cc1	-	74	-	-	-
Cc1ccc(S(=O)(=O)N2CCN(Cc3nc4sc(C)c(C)c4c(=O)[nH]3)CC2)cc1	-	-	-	-	.
COC(=O)[C@]12C[C@H](CC(=O)N3CCSCC3)C(=O)N(Cc3ccc4c(c3)OCO4)C1=C[C@H](COCc1ccccc1)O[C@@H]2C	-	.	.	.	.
CC(C)[C@H](NC(=O)[C@H](C)NC(=O)OC(C)(C)C)C(=O)N1CCC2CCN(Cc3ccccc3)CC21 (stereo not given in full)	-	.	.	.	.
O=C(O)CSc1nnc(Cn2c(=O)sc3ccccc32)n1-c1cccc(Cl)c1	.	-	-	-	.
O=C(COc1cccc(C(F)(F)F)c1)Nc1ccc(S(=O)(=O)N2CCCC2)cc1	-	60	-	-	-
c1ccc(COCCc2cn(Cc3ccccc3)c3ccccc23)cc1	-	.	.	.	.
NC(=O)CSc1nnc(Cn2c(=O)sc3ccccc32)n1-c1cccc(Cl)c1	-	66.0	-	-	-
Fc1ccccc1OCCCN1CCOCC1	-	74.0	-	-	-
COc1ccc(NC(=O)c2cc(-c3ccc(F)cc3OC)n[nH]2)cc1OC	-	-	-	.	.
SMILES	PG9 binder	ABCB6 inh 2	hiPSC survival	Arr AP2 block	ABCB6 blocker 1
c1ccc(CC(Nc2cccnc2)c2ccccc2)cc1 (stereo not given)	-	.	.	.	.
COc1ccc(-c2cc(C(=O)Nc3ccc(OC)c(OC)c3)[nH]n2)c(C)c1	-	70.0	-	.	-
CC(=O)c1ccc(S(=O)(=O)NCc2cccnc2)cc1	-	73.0	-	-	-
COc1ccc2ccccc2c1CN1CCN(c2ncc(Cc3ccccc3)cn2)CC1	-	.	.	.	.
COc1ccc(S(=O)(=O)n2ccc(-c3ccc(OCCN(C)c4ccccn4)cc3)n2)cc1	-	73.0	-	-	-
CC1(C(=O)NS(=O)(=O)c2ccc(C#N)cc2)CCN1C(=O)C1(c2ccccc2)CCCC1 (stereo not given)	-	-	-	.	-
O=C(N[C@@H](Cc1cccnc1)C(=O)N1CCC[C@H]1C(=O)NC1CCCC1)c1cccs1	-	.	.	.	.
CN(Cc1ccccc1)Cc1nc2c(c(=O)n(C)c(=O)n2C)n1Cc1ccc(F)cc1	-	63	-	-	-
Cc1cc(C)c(C#N)c(N2CCN(Cc3ccccc3)CC2)n1	-	47.0	-	-	-
N#CCCSCc1ccc(C(=O)O)o1	-	68	-	-	-
O=C(NCc1cccc(Cl)c1)c1ccc2ccccc2n1	-	70	-	-	-
O=C(Nc1ccc([N+](=O)[O-])cc1)c1ccc(S(=O)(=O)N2CCCC2)cc1	-	73	-	-	-
COc1ccc2oc(C(=O)Nc3ccccn3)c(C)c2c1	-	-	-	-	.
CC1(C)Oc2ccc3ccc(=O)oc3c2[C@H](O)[C@H]1O	-	-	-	-	.
O=C(NCCc1cccc(C(F)(F)F)c1)C1CCC(=O)N(CCc2cccc(F)c2)C1 (stereo not given)	-	-	-	-	.
CCOc1cc(CNc2ncnc3nc[nH]c23)ccc1OC	-	73.0	-	-	-
COC(=O)C1=C(C)N(C)C(=NCc2ccc3c(c2)OCO3)NC1c1ccc(C(F)(F)F)cc1 (stereo not given)	-	.	.	.	.
COC(=O)[C@]12C[C@H](CC(=O)N3CCCC3)C(=O)N(Cc3ccccc3)C1=C[C@H](C1CCCC1)O[C@@H]2C	-	.	.	.	.
COc1ccc(S(=O)(=O)N(Cc2nc3ccccc3c(=O)[nH]2)C2CCCC2)cc1	-	68.0	-	-	-
CC(=O)N(c1c(C)n(C)n(-c2ccccc2)c1=O)C1(C(=O)NC2CCCCC2)CCCCC1	-	-	-	-	.
Cc1c(C#N)c(NC(=O)C(C)C)n(Cc2ccccc2)c1C	-	74	-	-	-
COC(=O)c1ccc(NC(=O)COc2ccc(S(=O)(=O)N3CCCCC3)cc2)cc1	-	70	-	-	-
CC(=O)c1cccc(-c2ccnc3c2CC(C(=O)Nc2cccc(N(C)C)c2)O3)c1 (stereo not given)	-	-	-	.	-
CCCCn1ccnc1C(=O)c1cccc(S(=O)(=O)N2CC(C)CC(C)C2)c1 (stereo not given)	-	74.0	-	-	-
CC1(C(=O)NS(=O)(=O)c2ccc(C#N)cc2)CCN1C(=O)C1(c2ccc(Cl)cc2)CC1 (stereo not given)	-	-	-	.	-
SMILES	PG9 binder	ABCB6 inh 2	hiPSC survival	Arr AP2 block	ABCB6 blocker 1
Cc1ccc(Cc2nc3ccccc3[nH]2)cc1	-	-	-	-	.
Cc1c(C(=O)N(Cc2ccccc2)Cc2cccs2)cnn1-c1ccc(Cl)cc1	-	14	-	-	-
COc1ccc(CNS(=O)(=O)NCc2ccccc2F)cc1	-	70	-	-	-
Fc1ccc(CNc2ncnc3cc(Cl)ccc23)cc1	-	9.0	-	-	-
CC1=CC(=C2C(=O)c3ccccc3C2=O)C=C(C)N1Cc1ccco1	-	66.0	-	-	-
COc1cc(C(=O)NCc2ccncc2)cc(OC)c1OC	-	-	-	-	.
Cc1ccc(NC(=O)Nc2ccon2)cc1	-	10.0	-	-	-
COc1cc(OC)c(C#N)c(S(=O)(=O)Cc2ccccc2)c1	-	68	-	-	-
Cc1cccc(C(C)C)c1NC(=O)COC(=O)CCC(=O)N(CC(C)C)c1c(N)n(CC(C)C)c(=O)[nH]c1=O	-	-	-	.	-
CCC(=O)Nc1ccc(/C(C)=N\NC(=O)c2ccc(C)s2)cc1	-	-	-	-	.
COc1ccc(NC(=O)c2sc(NC(=O)C3CC3)nc2C)cc1	-	-	-	-	.
Cc1nn(-c2ccccc2)c(N)c1Sc1ccccc1[N+](=O)[O-]	-	46.0	-	-	-
